Active and inactive are the calls of the source. The calls are words filed in the database; no cut-off is given here.
Key:
[1] = Cytotoxicity against mouse J774 cells assessed as reduction in cell viability incubated for 72 hrs by MTT assay; format: cell-based
Procedure, shortened: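 J774 macrophages seeded at 1 × 10^5 cells/well overnight, then exposed to graded concentrations (7.81–500 µM) for 72 h at 37 °C, 5% CO2. MTT (5 mg/mL) added for 2 h, formazan solubilized in DMSO and read at 570 nm. CC50 taken as 50% viability loss relative to untreated cells.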

Leishmania donovani [2] = experiment: Antileishmanial activity against log phase of Leishmania donovani MHOM/IN/80/Dd8 promastigotes assessed as reduction in cell viability at 50 uM incubated for 72 hrs by MTT assay; format: functional
Procedure, shortened: (§1)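 Log-phase luciferase-transfected L. donovani Dd8 promastigotes (M199 + 10% FBS, 24 °C) treated with compounds at 25 and 50 µM in DMSO, with 0.1% DMSO vehicle control. After 72 h, MTT added 4 h. Formazan dissolved in DMSO, read at 570 nm. Percent inhibition reported as mean ± SD of at least three independent experiments in replicate.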

Leishmania donovani [3] = experiment: Antileishmanial activity against log phase of Leishmania donovani MHOM/IN/80/Dd8 promastigotes assessed as reduction in cell viability at 25 uM incubated for 72 hrs by MTT assay; format: functional; procedure, shortened: as §1
Leishmania donovani [4] = experiment: Antileishmanial activity against amastigote stage of Leishmania donovani MHOM/IN/80/Dd8 harboring luciferase gene infected in mouse J774 cells assessed as parasite growth inhibition at 50 uM incubated for 72 hrs by Steady-Glo reagent based luciferase assay; format: functional; conditions: MHOM/IN/80/Dd8, J774
Procedure, shortened: (§2)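 J774 murine macrophages, 4 × 10⁴ cells/well in RPMI with 10% FBS for 24 h, are infected for 24 h at 37 °C, 5% CO₂ with stationary-phase luciferase-transfected L. donovani Dd8 promastigotes at a 1:8 macrophage:parasite ratio. Compounds are dissolved in DMSO. Luminescence is read after Steady-Glo is added in PBS. IC₅₀ is taken from a four-parameter Hill nonlinear regression. Miltefosine is the reference.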

Leishmania donovani [5] = experiment: Induction of apoptosis in Leishmania donovani MHOM/IN/80/Dd8 promastigotes assessed as late apoptotic cells at 50 uM measured after 48 hrs by Alexa fluor488-AnnexinV/PI staining based FACSCalibur flow cytometry analysis (reference value: 0.7%); format: functional
Splenocyte [6] = experiment: Immunomodulatory activity in BALB/c mouse infected with Leishmania donovani amastigotes assessed as increase in IL-12 level in splenocytes supernatants at 50 mg/kg, ip for 5 days; format: functional, organism-based; conditions: time 5.0 day
Splenocyte [7] = experiment: Immunomodulatory activity in BALB/c mouse infected with Leishmania donovani amastigotes assessed as decrease in TGF-beta level in splenocytes supernatants at 50 mg/kg, ip for 5 days; format: functional, organism-based; conditions: time 5.0 day
Leishmania donovani [8] = experiment: Antileishmanial activity against amastigote stage of Leishmania donovani MHOM/IN/80/Dd8 harboring luciferase gene infected in mouse J774 cells assessed as parasite killing incubated for 72 hrs by Steady-Glo reagent based luciferase assay; format: functional, organism-based; conditions: dose 3.12-50 µM; procedure, shortened: as §2
Leishmania donovani [9] = experiment: Induction of apoptosis in Leishmania donovani MHOM/IN/80/Dd8 promastigotes assessed as early apoptotic cells at 50 uM measured after 24 hrs by Alexa fluor488-AnnexinV/PI staining based FACSCalibur flow cytometry analysis (reference value: 10.3%); format: functional
Leishmania donovani [10] = experiment: Induction of apoptosis in Leishmania donovani MHOM/IN/80/Dd8 promastigotes assessed as early apoptotic cells at 50 uM measured after 48 hrs by Alexa fluor488-AnnexinV/PI staining based FACSCalibur flow cytometry analysis (reference value: 10.3%); format: functional
Leishmania donovani [11] = experiment: Induction of apoptosis in Leishmania donovani MHOM/IN/80/Dd8 promastigotes assessed as early apoptotic cells at 50 uM measured after 72 hrs by Alexa fluor488-AnnexinV/PI staining based FACSCalibur flow cytometry analysis (reference value: 10.3%); format: functional
Leishmania donovani [12] = experiment: Induction of apoptosis in Leishmania donovani MHOM/IN/80/Dd8 promastigotes assessed as late apoptotic cells at 50 uM measured after 72 hrs by Alexa fluor488-AnnexinV/PI staining based FACSCalibur flow cytometry analysis (reference value: 0.7%); format: functional
Leishmania donovani [13] = experiment: Induction of mitochondrial membrane potential dysfunction in Leishmania donovani MHOM/IN/80/Dd8 promastigotes assessed as cells with mitochondrial depolarization at 50 uM incubated for 48 hrs by JC1 staining based flow cytometry (reference value: 3.63%); format: functional
Procedure, shortened: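 Promastigotes (1 × 10^6 cells/mL) exposed to 50 µM for 24–72 h, or to IC50 for 72 h. CCCP (50 µM final) served as depolarization positive control. Cells washed, stained with JC-1 (2 µM final) 30 min at 37 °C, 5% CO2. Red-to-green fluorescence shift measured by flow cytometry.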

Leishmania donovani [14] = experiment: Induction of mitochondrial membrane potential dysfunction in Leishmania donovani MHOM/IN/80/Dd8 promastigotes assessed as cells with mitochondrial depolarization at 50 uM incubated for 72 hrs by JC1 staining based flow cytometry (reference value: 3.63%); format: functional
Leishmania donovani [15] = experiment: Induction of apoptosis in Leishmania donovani MHOM/IN/80/Dd8 promastigotes assessed as DNA fragmentation by measuring bright green coloured positive apoptotic nuclei at 50 uM incubated for 72 hrs by TUNEL staining based confocal microscopic analysis; format: functional, organism-based
Procedure, shortened: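 Log-phase promastigotes treated with 50 µM for 72 h, washed, adhered to poly-L-lysine slides and fixed in 4% paraformaldehyde. Permeabilized in ice-cold 70% ethanol 30 min. Labeled with TdT/BrdUTP 60 min at 37 °C, then Alexa Fluor 488 anti-BrdU 30 min and PI/RNase A 30 min. Imaged by confocal microscopy; vehicle was 0.1% DMSO.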

Leishmania donovani [16] = experiment: Antileishmanial activity against amastigote stage of Leishmania donovani MHOM/IN/80/Dd8 harboring luciferase gene infected in mouse J774 cells assessed as parasite growth inhibition by Giemsa staining based analysis; format: functional, organism-based; conditions: time 12-72 hrs, TDE = time-dependent effect
Procedure, shortened: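 J774 macrophages are infected for 24 h with stationary-phase luciferase-transfected Dd8 promastigotes at a 1:8 ratio in chamber slides. After compound treatment, cells are fixed and Giemsa-stained, and intracellular amastigotes are counted by microscopy.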

Leishmania donovani [17] = experiment: Antileishmanial activity against amastigote stage of Leishmania donovani MHOM/IN/80/Dd8 harboring luciferase gene infected in mouse J774 cells assessed as parasite killing at 50 to 100 uM incubated for 72 hrs by Steady-Glo reagent based luciferase assay; format: functional; conditions: dose 50-100 µM; procedure, shortened: as §2
Leishmania donovani [18] = experiment: Antileishmanial activity against amastigote stage of Leishmania donovani MHOM/IN/80/Dd8 harboring luciferase gene infected in mouse J774 cells assessed as parasite growth inhibition incubated for 72 hrs by Steady-Glo reagent based luciferase assay; format: functional, organism-based; conditions: MHOM/IN/80/Dd8, J774, 72 h; procedure, shortened: as §2
Leishmania donovani [19] = experiment: Induction of apoptosis in Leishmania donovani MHOM/IN/80/Dd8 promastigotes assessed as increase in cytochrome c release by measuring decrease in cytochrome c level in mitochondria at 50 uM incubated for 12 to 72 hrs by Western blot analysis; format: functional, organism-based; conditions: time 12-72 hrs
Procedure, shortened: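 Promastigotes treated with 50 µM for 12, 24, 48 and 72 h, then washed in PBS. Cell fractionation buffer applied 10 min on ice, cells homogenized, centrifuged 10,000 × g for 25 min at 4 °C. Cytosolic and mitochondrial fractions immunoblotted for cytochrome c. Loading controls were actin (cytosol) and COX-4 (mitochondria).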

`N#Cc1c(N2CCN(c3ccccc3O)CC2)cc(-c2ccccc2)oc1=O` showed a CC50 at 72 h [1] of 351 µM, an inhibition at 50 µM (Leishmania donovani [2]) of 85.2% and an inhibition at 25 µM (Leishmania donovani [3]) of 82.7%. For the same molecule, the inhibition at 50 µM (Leishmania donovani [4]) was 95.7%, the Activity (Leishmania donovani [5]) was 2.3% and the Activity (Splenocyte [6]) was “inactive”. The Activity (Splenocyte [7]) was “inactive”, the Activity (Leishmania donovani [8]) was “Dose-Dependent Effect” and the Activity (Leishmania donovani [9]) was 15.4%. It also gave an Activity (Leishmania donovani [10]) of 39.1%, an Activity (Leishmania donovani [11]) of 41.4% and an Activity (Leishmania donovani [12]) of 13.1%. The Activity (Leishmania donovani [13]) was 54.1%, the Activity (Leishmania donovani [14]) was 86.9% and the Activity (Leishmania donovani [15]) was “Active”. The Activity (Leishmania donovani [16]) was “Tde”, the Activity (Leishmania donovani [17]) was >89% and the IC50 (Leishmania donovani [18]) was 11.1 µM. For the same molecule, the Activity (Leishmania donovani [19]) was “Active”.

From ChEMBL document CHEMBL4837217, “Design, synthesis, in vitro and in vivo biological evaluation of pyranone-piperazine analogs as potent antileishmanial agents” (Eur J Med Chem, 2021)
